“And” between values parts separate entries of the source, which are not always exact repeats. Equal entries are not always repeated.
Legend:
Rattus norvegicus [1] = assay: Biodistribution in rat heart after 5 min of intravenous injection at a dose of […]; format: ADME, organism-based; settings: in vivo
Outline: (§1)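 Female Sprague–Dawley rats (140–160 g, four per time point), fed ad lib, ether-anesthetized just before injection. Radiotracer bound to human serum albumin in ethanol–saline, given by femoral vein (≈50 μCi/rat). Rats sacrificed at 5, 10, 15, 30 or 60 min. Tissues excised and weighed, activity measured by γ-counting, expressed as %ID/g.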

Rattus norvegicus [2] = assay: Biodistribution in rat liver after 1 hr of intravenous injection at a dose of […]; format: ADME, organism-based; settings: in vivo; outline: as §1
Rattus norvegicus [3] = assay: Biodistribution in rat lung after 1 hr of intravenous injection at a dose of […]; format: ADME, organism-based; settings: in vivo; outline: as §1
Rattus norvegicus [4] = assay: Biodistribution in rat blood after 1 hr of intravenous injection at a dose of […]; format: ADME, organism-based; settings: in vivo; outline: as §1
Rattus norvegicus [5] = assay: Biodistribution in rat heart after 30 min of intravenous injection at a dose of […]; format: ADME, organism-based; settings: in vivo, 0.5 h; outline: as §1
Rattus norvegicus [6] = assay: Biodistribution in rat heart after 15 min of intravenous injection at a dose of […]; format: ADME, organism-based; settings: in vivo, 0.25 h; outline: as §1
Rattus norvegicus [7] = assay: Biodistribution in rat liver after 10 min of intravenous injection at a dose of […]; format: ADME, organism-based; settings: in vivo; outline: as §1
Rattus norvegicus [8] = assay: Biodistribution in rat kidney after 1 h of intravenous injection at a dose of […]; format: ADME, organism-based; settings: in vivo; outline: as §1
Rattus norvegicus [9] = assay: Biodistribution in rat muscle after 10 min of intravenous injection at a dose of […]; format: ADME, organism-based, Muscle tissue; settings: in vivo; outline: as §1
Rattus norvegicus [10] = assay: Biodistribution in rat kidney after 5 min of intravenous injection at a dose of […]; format: ADME, organism-based; settings: in vivo; outline: as §1
Rattus norvegicus [11] = assay: Biodistribution in rat kidney after 10 min of intravenous injection at a dose of […]; format: ADME, organism-based; settings: in vivo; outline: as §1
Rattus norvegicus [12] = assay: Biodistribution in rat lung after 10 min of intravenous injection at a dose of […]; format: ADME, organism-based; settings: in vivo; outline: as §1
Rattus norvegicus [13] = assay: Biodistribution in rat muscle after 1 hr of intravenous injection at a dose of […]; format: ADME, organism-based, Muscle tissue; settings: in vivo; outline: as §1
Rattus norvegicus [14] = assay: Biodistribution in rat blood after 15 min of intravenous injection at a dose of […]; format: ADME, organism-based; settings: in vivo, 0.25 h; outline: as §1
Rattus norvegicus [15] = assay: Biodistribution in rat heart after 1 hr of intravenous injection at a dose of […]; format: ADME, organism-based; settings: in vivo; outline: as §1
Rattus norvegicus [16] = assay: Biodistribution in rat muscle after 15 min of intravenous injection at a dose of […]; format: ADME, organism-based, Muscle tissue; settings: in vivo, 0.25 h; outline: as §1
Rattus norvegicus [17] = assay: Biodistribution in rat kidney after 30 min of intravenous injection at a dose of […]; format: ADME, organism-based; settings: in vivo, 0.5 h; outline: as §1
Rattus norvegicus [18] = assay: Biodistribution in rat liver after 30 min of intravenous injection at a dose of […]; format: ADME, organism-based; settings: in vivo, 0.5 h; outline: as §1
Rattus norvegicus [19] = assay: Biodistribution in rat blood after 5 min of intravenous injection at a dose of […]; format: ADME, organism-based; settings: in vivo; outline: as §1
Rattus norvegicus [20] = assay: Biodistribution in rat lung after 5 min of intravenous injection at a dose of […]; format: ADME, organism-based; settings: in vivo; outline: as §1
Rattus norvegicus [21] = assay: Biodistribution in rat blood after 30 min of intravenous injection at a dose of […]; format: ADME, organism-based; settings: in vivo, 0.5 h; outline: as §1
Rattus norvegicus [22] = assay: Biodistribution in rat lung after 15 min of intravenous injection at a dose of […]; format: ADME, organism-based; settings: in vivo, 0.25 h; outline: as §1
Rattus norvegicus [23] = assay: Biodistribution in rat muscle after 30 min of intravenous injection at a dose of […]; format: ADME, organism-based, Muscle tissue; settings: in vivo, 0.5 h; outline: as §1
Rattus norvegicus [24] = assay: Biodistribution in rat liver after 15 min of intravenous injection at a dose of […]; format: ADME, organism-based; settings: in vivo, 0.25 h; outline: as §1
Rattus norvegicus [25] = assay: Biodistribution in rat heart after 10 min of intravenous injection at a dose of […]; format: ADME, organism-based; settings: in vivo; outline: as §1
Rattus norvegicus [26] = assay: Biodistribution in rat liver after 5 min of intravenous injection at a dose of […]; format: ADME, organism-based; settings: in vivo; outline: as §1
Rattus norvegicus [27] = assay: Biodistribution in rat muscle after 5 min of intravenous injection at a dose of […]; format: ADME, organism-based, Muscle tissue; settings: in vivo; outline: as §1
Rattus norvegicus [28] = assay: Biodistribution in rat kidney after 15 min of intravenous injection at a dose of […]; format: ADME, organism-based; settings: in vivo, 0.25 h; outline: as §1
Rattus norvegicus [29] = assay: Biodistribution in rat lung after 30 min of intravenous injection at a dose of […]; format: ADME, organism-based; settings: in vivo, 0.5 h; outline: as §1
Rattus norvegicus [30] = assay: Biodistribution in rat blood after 10 min of intravenous injection at a dose of […]; format: ADME, organism-based; settings: in vivo; outline: as §1

ID/g (Rattus norvegicus [1]): 1.675% and 0.996%
ID/g (Rattus norvegicus [2]): 6.944% and 4.853%
ID/g (Rattus norvegicus [3]): 1.154% and 1.08%
ID/g (Rattus norvegicus [4]): 0.237% and 0.157%
ID/g (Rattus norvegicus [5]): 1.813% and 0.941%
ID/g (Rattus norvegicus [6]): 0.981% and 1.011%
ID/g (Rattus norvegicus [7]): 8.38% and 8.36%
ID/g (Rattus norvegicus [8]): 1.166% and 1.238%
ID/g (Rattus norvegicus [9]): 0.198% and 0.179%
ID/g (Rattus norvegicus [10]): 1.154% and 0.994%
ID/g (Rattus norvegicus [11]): 1.184% and 1.343%
ID/g (Rattus norvegicus [12]): 1.427% and 1.272%
ID/g (Rattus norvegicus [13]): 0.237% and 0.194%
ID/g (Rattus norvegicus [14]): 0.31% and 0.373%
ID/g (Rattus norvegicus [15]): 1.159% and 0.792%
ID/g (Rattus norvegicus [16]): 0.221% and 0.166%
ID/g (Rattus norvegicus [17]): 1.28% and 1.301%
ID/g (Rattus norvegicus [18]): 8.25% and 5.62%
ID/g (Rattus norvegicus [19]): 0.25% and 0.116%
ID/g (Rattus norvegicus [20]): 1.353% and 0.945%
ID/g (Rattus norvegicus [21]): 0.43% and 0.329%
ID/g (Rattus norvegicus [22]): 1.165% and 1.246%
ID/g (Rattus norvegicus [23]): 0.222% and 0.198%
ID/g (Rattus norvegicus [24]): 8.195% and 6.252%
ID/g (Rattus norvegicus [25]): 1.372% and 1.08%
ID/g (Rattus norvegicus [26]): 8.189% and 5.94%
ID/g (Rattus norvegicus [27]): 0.197% and 0.183%
ID/g (Rattus norvegicus [28]): 1.105% and 1.184%
ID/g (Rattus norvegicus [29]): 1.423% and 1.173%
ID/g (Rattus norvegicus [30]): 0.171% and 0.13%
Compound: CCCCCCCCCCCCCCCC(=O)O [PALMITIC ACID]
